From ChEMBL document CHEMBL1141765, “Alkaloids from Alangium javanicum and Alangium grisolleoides that mediate Cu2+-dependent DNA strand scission” (J Nat Prod, 2005)
Values joined by “and” are separate entries in the source; they are usually repeats but may differ in a detail not shown here. Equal values may be shown once.

How the values were obtained:
Escherichia coli [1] = assay: Induction of DNA strand scission activity against Escherichia coli pBR322 assessed as form 2 DNA levels at 200 uM after 60 mins by electrophoresis in presence of 20 uM Cu2+; type: functional
Summary of the method: (§1)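 Supercoiled pBR322 plasmid DNA (500 ng) was incubated with compound, with or without 20 µM Cu2+, in 10 mM Tris-HCl, pH 8.0. Compound came from DMSO, final DMSO ≤5%. Incubation was 37 °C for 60 min. Blank (DNA only) and Cu2+-only controls were included. Samples were run on 1.0% agarose gels with ethidium bromide in TBE, pH 8.3. Form I→Form II conversion was quantified by gel densitometry.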

Escherichia coli [2] = assay: Induction of DNA strand scission activity against Escherichia coli pBR322 assessed as form 2 DNA levels at 200 uM after 60 mins by electrophoresis in absence of 20 uM Cu2+; type: functional; summary of the method: as §1
Escherichia coli [3] = assay: Induction of DNA strand scission activity against Escherichia coli pBR322 assessed as form 2 DNA levels at 100 uM after 60 mins by electrophoresis in presence of 20 uM Cu2+; type: functional; summary of the method: as §1
Escherichia coli [4] = assay: Induction of DNA strand scission activity against Escherichia coli pBR322 assessed as form 2 DNA levels at 50 uM after 60 mins by electrophoresis in presence of 20 uM Cu2+; type: functional; summary of the method: as §1
Escherichia coli [5] = assay: Induction of DNA strand scission activity against Escherichia coli pBR322 assessed as form 2 DNA levels at 25 uM after 60 mins by electrophoresis in presence of 20 uM Cu2+; type: functional; summary of the method: as §1
Escherichia coli [6] = assay: Induction of DNA strand scission activity against Escherichia coli pBR322 assessed as form 2 DNA levels at 10 uM after 60 mins by electrophoresis in presence of 20 uM Cu2+; type: functional; summary of the method: as §1
Escherichia coli [7] = assay: Induction of DNA strand scission activity against Escherichia coli pSP64 assessed as form 2 DNA levels at 10 uM after 2 hrs by electrophoresis in presence of equimolar amount of Cu2+
Escherichia coli [8] = assay: Induction of DNA strand scission activity against Escherichia coli pSP64 assessed as form 2 DNA levels at 200 uM after 2 hrs by electrophoresis in presence of equimolar amount of Cu2+
Escherichia coli [9] = assay: Induction of DNA strand scission activity against Escherichia coli pSP64 assessed as form 2 DNA levels at 100 uM after 2 hrs by electrophoresis in presence of equimolar amount of Cu2+
Escherichia coli [10] = assay: Induction of DNA strand scission activity against Escherichia coli pBR322 assessed as form 2 DNA levels at 500 uM after 60 mins by electrophoresis in presence of 20 uM Cu2+; type: functional; summary of the method: as §1
Escherichia coli [11] = assay: Induction of DNA strand scission activity against Escherichia coli pBR322 assessed as form 2 DNA levels at 500 uM after 60 mins by electrophoresis in absence of 20 uM Cu2+; type: functional; summary of the method: as §1

| SMILES | Activity (Escherichia coli [1]) [%] | Activity (Escherichia coli [2]) [%] | Activity (Escherichia coli [3]) [%] | Activity (Escherichia coli [4]) [%] | Activity (Escherichia coli [5]) [%] | Activity (Escherichia coli [6]) [%] | Activity (Escherichia coli [7]) [%] | Activity (Escherichia coli [8]) | Activity (Escherichia coli [9]) | Activity (Escherichia coli [10]) [%] | Activity (Escherichia coli [11]) [%] |
| --- | --- | --- | --- | --- | --- | --- | --- | --- | --- | --- | --- |
| C=C[C@H]1[C@H](O[C@@H]2O[C@H](CO)[C@@H](O)[C@H](O)[C@H]2O)OC=C2C(=O)N3CC[C@@]4(C(=O)Nc5ccccc54)[C@H]3C[C@H]21 | 58 | 3 | 29 | 20 | 16 | 10 | 0 | 43% and 35% | 28% and 16% |  |  |
| C=C[C@H]1[C@H](O[C@@H]2O[C@H](CO)[C@@H](O)[C@H](O)[C@H]2O)OC=C2C(=O)N3CCc4cc(OC)c(O)cc4[C@H]3C[C@H]21 | 30 |  | 25 | 18 |  | 14 |  |  |  | 42 | 3 |
| C=C[C@H]1[C@H](O[C@@H]2O[C@H](CO)[C@@H](O)[C@H](O)[C@H]2O)OC=C2C(=O)N3CC[C@]4(C(=O)Nc5ccccc54)[C@H]3C[C@H]21 |  |  |  |  |  |  | 0 | 7% | 5% |  |  |
